Here are results for 7 molecules from ChEMBL document CHEMBL1955742, “Synthesis and SAR studies of phenanthroindolizidine and phenanthroquinolizidine alkaloids as potent anti-tumor agents” (2012).

The GI50 is the concentration at which growth is held to half of that of the control. As usually defined, the inhibition is the share of the control response that was lost under treatment. A higher inhibition goes with a strong effect.

Assay type in all cases: functional
Assay [1] deals with HL-60. Put plainly: Antiproliferative activity against human HL60 cells after 72 hrs by SRB assay. As to conditions: Homo sapiens, HL-60, 72 h. Summed up:
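HL60 human promyelocytic leukemia cells were seeded and grown for 24 h, then given compounds and cultured for another 72 h. Read-out was SRB, per the table footnote. GI50 was obtained by the Logit method from three or more independent experiments.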
(The SRB assay estimates cell density from bound dye.)

Assay [2] has as its system HL-60. Put plainly: Antiproliferative activity against human HL60 cells at 10^-8 mol/L after 72 hrs by SRB assay. As to conditions: HL-60, 72 h.
In assay [3] the test system is HL-60. Put plainly: Antiproliferative activity against human HL60 cells at 10^-7 mol/L after 72 hrs by SRB assay. The note with it: HL-60, 72 h.
Assay [4] relates to HL-60. Kind of assay: Antiproliferative activity against human HL60 cells at 10^-6 mol/L after 72 hrs by SRB assay. The note with it: HL-60, 72 h.
In assay [5] the test system is A549. Kind of assay: Antiproliferative activity against human A549 cells after 72 hrs by MTT assay. The note with it: Homo sapiens, A549, 72 h. Summed up: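 A549 human lung adenocarcinoma epithelial cells were seeded and grown for 24 h, then exposed to compounds for a further 72 h. Proliferation was read by MTT, as assigned in the table footnote. GI50 was calculated by the Logit method from at least three independent experiments.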
(In general: Tetrazolium assays rely on reduction of a dye to a coloured formazan, in cell work by metabolically active cells.)

The test system of assay [6] is A549. Kind of assay: Antiproliferative activity against human A549 cells at 10^-6 mol/L after 72 hrs by MTT assay. The note with it: A549, 72 h.
The subject of assay [7] is A549. Kind of assay: Antiproliferative activity against human A549 cells at 10^-8 mol/L after 72 hrs by MTT assay. As to conditions: A549, 72 h.
Assay [8] concerns A549. Kind of assay: Antiproliferative activity against human A549 cells at 10^-7 mol/L after 72 hrs by MTT assay. As to conditions: A549, 72 h.

For the molecule `COc1cc2c3c(c4ccc(O)cc4c2cc1OC)CN1CCC[C@H]1C3`, the GI50 in assay [1] worked out at 0.1 µM; in assay [5], 0.04 µM. Moreover, the inhibition at 0.01 µM in assay [2] turned out to be 37.4%; in assay [7], 21.9%. In addition, the inhibition at 0.1 µM in assay [3] was 76.1%; in assay [8], 71.3%. Besides, the inhibition at 1 µM amounted to 85.8% in assay [4] and 85.9% in assay [6].
`COc1cc2c3c(c4cc(OC)c(OC)cc4c2cc1OC)[C@@H](O)[C@H]1CCCN1C3`: the inhibition at 0.01 µM in assay [2] worked out at 12.7%; in assay [7], 12.3%. The inhibition at 0.1 µM in assay [3] came out at 37.1%; in assay [8], 31.3%. Further, the inhibition at 1 µM came out at 76% in assay [4] and 68.9% in assay [6]. This molecule also displayed a GI50 in assay [5] of 1.29 µM.
Regarding `COc1cc2c3c(c4cc(OC)c(OC)cc4c2cc1OC)[C@H](O)[C@@H]1CCCN1C3`, the inhibition at 0.01 µM in assay [2] turned out to be 34.5%; in assay [7] it was 17.1%. Also, the inhibition at 0.1 µM in assay [3] worked out at 59.5%; in assay [8], 55%. Besides, the inhibition at 1 µM was 85% in assay [4] and 80.9% in assay [6]. Further, in assay [5], the GI50 was 0.67 µM.
Take `COc1cc2c3c(c4ccc(O)cc4c2cc1OC)CN1CCC[C@@H]1C3`: the GI50 in assay [1] and in assay [5] was less than 0.001 µM each time. In addition, the figures for the inhibition at 0.01 µM in assay [2] and in assay [7] were 86.5% and 86%, respectively. Besides, the figures for the inhibition at 0.1 µM in assay [3] and in assay [8] were 87.1% and 92.3%, respectively. Further, the inhibition at 1 µM in assay [4] amounted to 89.7%; in assay [6] it was 94.8%.
Consider `COc1cc2c3c(c4cc5c(cc4c2cc1OC)OCCO5)CC1CCCN1C3` (racemic), for which the figures for the inhibition at 0.01 µM in assay [2] and in assay [7] were 3.8% and 14%, respectively. For the same molecule, the inhibition at 0.1 µM in assay [3] stood at 37%; in assay [8] it was 58.2%. Also, the inhibition at 1 µM in assay [4] worked out at 83.1%; in assay [6], 87.4%. This molecule yielded a GI50 in assay [5] of 0.36 µM.
On to `COc1cc2c3c(c4cc5c(cc4c2cc1OC)OCCO5)CN1CCCC1C3` (racemic), for which the inhibition at 0.01 µM came out at 16% in assay [2] and 2.1% in assay [7]. Besides, the inhibition at 0.1 µM in assay [3] worked out at 52.2%; in assay [8], 78.9%. Further, the figures for the inhibition at 1 µM in assay [4] and in assay [6] were 84.4% and 85.6%, respectively. Halving of growth in assay [5] (GI50) required 0.97 µM.
Regarding `COc1cc2c3c(c4cc(OC)c(OC)cc4c2cc1OC)CN1CCCC1C3` (racemic) [(+/-)-TYLOPHORINE], the GI50 in assay [1] was 0.1 µM; in assay [5] it was 1.3 µM. The inhibition at 0.01 µM in assay [2] is 14.9%; in assay [7] it was 6%. Also, the inhibition at 0.1 µM worked out at 40.5% in assay [3] and 61.4% in assay [8]. Moreover, the results for the inhibition at 1 µM in assay [4] and in assay [6] were 71.3% and 72.3%, respectively.
